Assay outcomes from PubChem.
CSN inh – blocks human CSN-mediated cullin deneddylation | Purified CSN, SCF-Nedd8-OG deneddylation, fluorescence polarization | inhibition, % at 12.5 µM | 0.38% of 360,000 active | AID 651999;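 active means pattern-corrected inhibition above about 35%, with an unprinted fluorescence ratio check between 0.5 and 1.5, limit read from the data, passing the limit was not always enough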;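 further: 0% = enzyme with substrate and 100% = substrate without enzyme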
Target sequence (Q92905 whole entry, looked up, one chain of several): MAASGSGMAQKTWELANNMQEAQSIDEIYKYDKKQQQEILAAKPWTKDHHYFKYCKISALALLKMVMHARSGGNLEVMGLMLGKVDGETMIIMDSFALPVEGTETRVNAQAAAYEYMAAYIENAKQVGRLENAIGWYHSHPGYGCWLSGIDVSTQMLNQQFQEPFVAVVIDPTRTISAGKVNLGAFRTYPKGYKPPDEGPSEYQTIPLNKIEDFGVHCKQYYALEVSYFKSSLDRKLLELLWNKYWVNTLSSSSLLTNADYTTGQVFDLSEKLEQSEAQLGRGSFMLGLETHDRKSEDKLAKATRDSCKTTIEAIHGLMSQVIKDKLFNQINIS
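Assay system: HEK293T-derived human Csn5 enzyme; quantity: 0.24 nM enzyme; medium: Tris/NaCl/DTT buffer, pH 7.5; also added: substrate SCFSkp2-Nedd8OG, 10 nM; doses: 12.5 µM compound; schedule: 90 min reaction at room temperature; signal: FP; read-out: % inhibition of substrate cleavage by Csn5; benchmarks: substrate-only high control, full reaction low control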
HNF4A DNA FP – change in binding of human HNF4 alpha to DNA; P41235; HNF4a-FITC DNA binding, fluorescence polarization, 1 h; activity change, % at 10 µM; 0.3% of 360,000 active; AID 1224865; in the data active means activity change above about 30%, passing the limit was not always enough
aDG glyco up – alpha-DG glycosylation activation. 0.22% of 360,000 active. AID 624168. activation, % at 10 µM. Pro5-aDG cells, alpha-DG glycosylation AlphaScreen (IIH6); 0% Pro5, 100% B10-LARGE cell signal;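 active means activation of at least 8% versus controls, or a plate z-score of at least 8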;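 further: Pro5 are CHO cells carrying HIG-tagged alpha-DG that lacks glycosylation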
Rev-erbA mod – modulators of human Rev-erb alpha DNA binding; 0.79% of 370,000 active; AID 1259318; P20393; activity, % at 10 µM; Rev-erbα–FITC-DNA binding, fluorescence polarization, 90 min;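 active means activity above about 14%, limit read from the data; passing the limit was not always enough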;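 further: 0% = DMSO wells with 35 nM protein and 100% = DMSO wells with 750 nM protein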
aDG glyco conf – alpha-DG glycosylation activation, confirmation. shares compounds with aDG glyco up. Pro5-aDG cells, IIH6 AlphaLISA; scaled to LARGE-overexpressing B10 cells as 100%. activation, % at 10 µM (by protocol). 17% of 600 active. AID 651671;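 active means activation of at least 7% in one or more replicates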;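 further: cells exposed to compound for two days before detection; 0% = DMSO-treated Pro5 cells and 100% = DMSO-treated B10-LARGE cells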
* marks the source's active call; other numbers are inactive results; . = no result shown; ! = not confirmed by another sample. Shown are actives, neighbours in structure and some others; about 1.5% of the full set was active somewhere.

SMILES | CSN inh | HNF4A DNA FP | aDG glyco up | Rev-erbA mod | others
CN1CCN(C(=O)COc2ccc(S(=O)(=O)Nc3ccc(F)cc3)cc2)CC1 | 2 | 43* | 0 | 0
COCCCn1c(N)c(C(=O)OCCOC)c2nc3ccccc3nc21 | 1 | 5 | 0 | -5
CCCCn1c(O)c(/C=N/NC(=O)c2ccncc2)c(=O)[nH]c1=S | 27 | 48* | 0 | 1
COC(=O)C1C(c2ccc(C)cc2)CC2CCC1N2C (configuration not stated) | . | . | . | 7
COc1ccc(Cn2c(N)c(C(=O)NCc3ccco3)c3nc4ccccc4nc32)cc1OC | 57* | 11 | 1 | -4
C[C@@H]1CC2C3CC=C4C[C@@H](O)CC[C@]4(C)C3CC[C@]2(C)[C@H]1O (some centres not stated) | 0 | 4 | 0 | -2
CCC1(c2ccc(N)cc2)CCC(=O)NC1=O (configuration not stated) | 3 | -1 | 12* | 2 | aDG glyco conf=-1
COC1C(O)CC(OC2CC(Oc3cc4cc5c(c(O)c4c(O)c3C)C(=O)[C@@H](OC3CC(OC4CC(OC6CC(C)(O)C(OC(C)=O)C(C)O6)C(O)C(C)O4)C(O)C(C)O3)[C@H]([C@H](OC)C(=O)C(O)[C@H](C)O)C5)OC(C)C2OC(C)=O)OC1C (some centres not stated) | . | . | . | -4
C[n+]1c2ccccc2nc2ccc(NCCO)cc21 | 7 | -1 | 0 | -11
CN(C)c1ccc(/C=C2\C(=O)NC(=O)N(Cc3ccc(F)cc3)C2=O)cc1 | 7 | 2 | 0 | -3
CCCCn1c(=O)c(C(=O)Nc2ccccc2S(N)(=O)=O)c(O)c2ccccc21 | 1 | -1 | 0 | 3
CCOC(=O)c1c(N)n(CCCOC(=O)c2ccco2)c2nc3ccccc3nc12 | 7 | 3 | 14* | -3
CC1=C2CCC3C(CC[C@]4(C)C(=O)CCC34)[C@@]2(C)CCC1=O (some centres not stated) | . | . | . | 4
CC(C)C(Br)C(=O)NC(N)=O (configuration not stated) | . | . | . | -6
CCCCCn1c(=O)c(C(=O)Nc2cnccn2)c(O)c2ccccc21 | 1 | 2 | 6 | 4
CC1CCC2[C@@H](C)C(=O)OC3O[C@]4(C)CCC1C32OO4 (some centres not stated) | -2 | 1 | 2.6* | 0 | aDG glyco conf=0
C=C1C(=O)C(C)=C2C(=O)N3Cc4[nH]c5ccccc5c4CC3(C(=O)OC)C12 (configuration not stated) | . | . | . | -5
CC(C)(C)N1C(=O)NC(=O)/C(=C\c2ccc3c(c2)CCN3CCCCl)C1=O | 39* | 17 | 0 | 4
COC(=O)C1=C(c2ccc3ccccc3c2)C[C@@H]2CC[C@H]1N2C(=O)NC1CCCCC1 | -1 | 0 | 0 | .
CNc1ccc2nc3ccccc3[n+](C)c2c1 | -3 | -17 | 2.7* | -3
C=CCN1C(=O)/C(=C\c2ccc(N3CCOCC3)o2)C(=O)NC1=S | 112 | 56* | 0 | 13
CC[C@H]1C2CC3[C@@H]4N(C)c5ccccc5[C@]45C[C@@H](C2C5O)N3[C@@H]1O (some centres not stated) | . | . | . | 0
CN1C2CCC1CC(OC(c1ccccc1)c1ccc(Cl)cc1)C2 (configuration not stated) | . | . | . | -4
COC(=O)C1=C(c2ccc(F)cc2F)C[C@@H]2CC[C@H]1N2C(=O)NCCO | -5 | -1 | 0 | -2
C/C(=N\N1CCCCC1c1cccnc1)c1c(O)n(C2CCCCC2)c(=S)[nH]c1=O (configuration not stated) | 7 | 61* | -1 | 8
SMILES | CSN inh | HNF4A DNA FP | aDG glyco up | Rev-erbA mod | others
CN(C)/C=C/C(=O)C(Cl)(Cl)Cl | -2 | 38* | 0 | 6
O=C1NC(=O)N(Cc2ccc(F)cc2)C(=O)/C1=C\c1ccoc1 | 149 | 60* | 0 | -14
CCN1CCN(C(=O)COc2ccc(S(=O)(=O)NC(C)C)cc2)CC1 | -6 | -2 | 0 | -2
Cc1ccc(N2C(=O)NC(=O)/C(=C\c3ccoc3)C2=O)cc1 | 58* | 19 | 0 | 9
Nc1c(C(=O)NC2CCCC2)c2nc3ccccc3nc2n1CC1CCCO1 (configuration not stated) | 46* | 0 | 0 | -6
CCCCn1c(O)c(/C(CC)=N/N2CCCCC2c2cccnc2)c(=O)[nH]c1=S (configuration not stated) | 6 | 7 | 0 | 3
Cn1c(O)c(/C=C/C=Nc2ccccc2)c(=O)n(C)c1=O | 56* | 86* | 0 | 24
CC(C)C[C@@H](CN)CC(=O)O | . | . | . | 0
O=C(O)c1ccc(N=Cc2c(O)n(Cc3ccc(F)cc3)c(=O)[nH]c2=O)cc1 | 35 | 17 | 0 | -3
COc1cccc([C@]2(O)CCCC[C@H]2CN(C)C)c1 | . | . | . | -14
Cc1cccc(C)c1-n1nnnc1C(c1cccs1)N1CCC(n2c(=O)[nH]c3ccccc32)CC1 (configuration not stated) | 68* | 11 | 0 | 6
CCC(C)[C@H]1O[C@]2(C=C[C@@H]1C)C[C@@H]1C[C@@H](C/C=C(\C)[C@@H](O[C@@H]3C[C@H](OC)[C@H](O[C@H]4C[C@H](OC)[C@@H](O)[C@H](C)O4)[C@H](C)O3)[C@@H](C)/C=C/C=C3\CO[C@@H]4[C@H](O)C(C)=C[C@@H](C(=O)O1)[C@]34O)O2 (some centres not stated) | . | . | . | -4
O=C1NC(=S)N(c2ccc(Cl)cc2)C(=O)/C1=C/N1CCN(C(=O)c2ccco2)CC1 | 43* | 16 | 0 | -4
COC(=O)C1=C(c2ccc(C(C)=O)cc2)C[C@@H]2CC[C@H]1N2C(=O)NC1CCCCC1 | -4 | -4 | 7.3* | -6 | aDG glyco conf=-1
Cc1c(P(=S)(c2ccccc2)c2ccccc2)[n+]2ccccc2n1C | 74*! | 75 | 0 | -3
CCCNC(=O)Cn1cnc2sc(C(=O)N3CCC4(CC3)OCCO4)c(C)c2c1=O | -1 | 0 | 14* | -1 | aDG glyco conf=0
O=C(NC1CCCCC1)N1Cc2cc(-c3cccc(F)c3)ccc2-n2nncc2C1 | 145* | 5 | 0 | 1
O=[N+]([O-])c1ccc(O)c([N+](=O)[O-])c1 | -4 | -1 | 0 | -2
